The list is not random: actives were taken first. Their share in the collection is about 1.6%.
GASC-1 inh – inhibitors of GASC-1 histone demethylase, primary screen, biochemical, fluorescence, DELFIA europium; GST-JMJD2C(1-420) H3K9me3 demethylation; Lysine-specific demethylase 4C (Homo sapiens), Q9H3R0; AID 2099, 2009; 330,000 tested, 0.069% active; inhibition, % at 2.35 µM;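 active means more than half of a compound's replicate wells show inhibition beyond 50%, single wells judged on their own value; inconclusive means some, but no more than half, of replicates pass 50% inhibition; inactive means no replicate passes 50% inhibition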;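 further: signal counts dimethyl H3K9 product captured on neutravidin plate; 0% = median of DMSO wells and 100% = 0.3 times that DMSO median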
T cell HTS – modulators of CD8 T cell-vesicle binding, primary screen, mouse 2C CD8+ T cells, flow cytometry. 2C CD8+ T cell-vesicle binding; active compounds read low. response (vesicle binding), % at 7 µM. 330,000 tested, 0.068% active. AID 2052, 2009;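 active means response, share of CD8 T cells binding vesicles, and their 90th percentile fluorescence all below set limits, cut at about 80% in these data, passing the limit was not always enough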;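 further: values below 100% mean blocked vesicle binding to the CD8+ T cells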
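Read-out – percent CD8+ FL2 mean versus row control · System – murine 2C transgenic CD8+ T lymphocytes · Times – 1.5 h cell–vesicle binding at 37 °C, then 20 min icy labelling · Control set – naked vesicles low, QL9 vesicles with vehicle high · Detection – cytometric PE anti-B7-1 and Alexa647 anti-CD8 signals after 1% paraformaldehyde fixation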
Arrestin-AP2 inh – inhibitors of beta-arrestin/AP2 binding, primary screen, biochemical, GPCR trafficking, flow cytometry; 340,000 tested, 0.31% active; FITC-arrestin peptide / GST-AP2 beads; AP2 beta2 appendage carries R879A mutation; beta-arrestin 1 C-terminal peptide binding to AP2 beta2-adaptin appendage (human); inhibition, % at 10 µM;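 active means inhibition above a set limit, near 3 SD of compounds lacking own fluorescence, cut at about 54% in these data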;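 further: plate controls were DMSO wells for no effect and 5 µM unlabelled arrestin peptide for full effect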
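System: GST-AP2 R879A glutathione beads; medium: PBS, Tween 20 0.05%, BSA 0.1%; reagent: fluorescein-tagged arrestin peptide at 50 nM final; schedule: pre-incubation 12 min, peptide binding 1 h, room temperature; detection: flow cytometry, FL1 (488/535 nm); read-out: inhibition as reduced fluorescein signal on beads, percent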
HDAC3 inhib – HDAC3 deacetylase inhibitors, primary screen, biochemical, fluorescence, cell-free homogeneous. Histone deacetylase 3 (Homo sapiens), O15379. recombinant HDAC3, fluorogenic peptide/trypsin coupled. inhibition, % at 8.3 µM. 320,000 tested, 0.15% active. AID 2718, 2010; in the data active means inhibition above about 26%, passing the limit was not always enough; inconclusive means no clear call, values can overlap the other calls
Pemphigus Ab inh – inhibitors of pemphigus antibody binding to DSG3, primary screen, biochemical, bead-based, flow cytometry, scFv-GFP; Desmoglein-3 (Homo sapiens), P32926; DSG3-coupled beads, scFv-anti-DSG3-GFP binding; active compounds read low; binding (percent of control), % at 10 µM; 310,000 tested, 0.48% active;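 active means binding more than 3 SD below its plate's average and above zero; inconclusive means below that plate limit but binding exactly zero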;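 further: hits lower antibody fragment binding to DSG3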
LANA-H2B inh – blockers of LANA interaction with H2A/H2B – biochemical, FP readout, HTS, primary screen. Protein LANA1 (Human herpesvirus 8 type P (isolate GK18)), Q9QR71. cell-free LANA-H2A/H2B peptide, fluorescence polarization. inhibition, % (no concentration beside the values). 320,000 tested, 0.6% active; in the data active means inhibition mostly above about 10%, no sharp cut-off; inactive means mostly below about 6.7%
Numbers without * were called inactive.

Screening CCCCNC(=O)/C(C#N)=C/c1ccc2c(c1)OCCO2 returned GASC-1 inh 2, T cell HTS 0.0*, Arrestin-AP2 inh 18, HDAC3 inhib 0, Pemphigus Ab inh 91 and LANA-H2B inh 0.
CCCN1C=CC(=C/C=C(\C#N)C(=O)OCC)C=C1 was read as GASC-1 inh -7, T cell HTS 313, HDAC3 inhib 30* and LANA-H2B inh -55.
Screening CCOC(=O)C(NC(=O)CCl)(Nc1sc(C)c(CC)c1C#N)C(F)(F)F (stereo not drawn) returned GASC-1 inh -3, T cell HTS 325, Arrestin-AP2 inh 8, HDAC3 inhib 9, Pemphigus Ab inh 101 and LANA-H2B inh -8.
O=C(CCNS(=O)(=O)c1ccccc1)NNC(=O)c1cccc(Cl)c1 was read as GASC-1 inh 9, T cell HTS 288, Arrestin-AP2 inh 24, HDAC3 inhib 1, Pemphigus Ab inh 98 and LANA-H2B inh 1.
For NS(=O)(=O)c1ccc(N/N=C/c2ccc3c(c2)OCO3)c([N+](=O)[O-])c1 the results were GASC-1 inh 5, T cell HTS 108, Arrestin-AP2 inh -15, HDAC3 inhib -11, Pemphigus Ab inh 31* and LANA-H2B inh -1.
Screening Cc1ccc(/C=C/c2nnc(-c3cccs3)o2)cc1 returned GASC-1 inh -16, T cell HTS 336, Arrestin-AP2 inh 6, HDAC3 inhib -4, Pemphigus Ab inh 70* and LANA-H2B inh 0.
Screening COc1ccc(N(CC(=O)N/N=C/c2cc(Br)c(C)o2)S(=O)(=O)c2ccc(NC(C)=O)cc2)cc1 returned GASC-1 inh -1, T cell HTS 194, Arrestin-AP2 inh -2, HDAC3 inhib -4, Pemphigus Ab inh 97 and LANA-H2B inh 25*.
O=C(O)c1cccc(-c2ccc(/C=N/Nc3ccc([N+](=O)[O-])cc3)o2)c1 was read as GASC-1 inh 0, T cell HTS 129, Arrestin-AP2 inh 21, HDAC3 inhib 1, Pemphigus Ab inh 94 and LANA-H2B inh -2.
Screening COc1ccccc1S(=O)(=O)N(C)C[C@@H]1OCc2cn(nn2)CCCC(=O)N([C@H](C)CO)C[C@H]1C returned Pemphigus Ab inh 98.
Screening CCCCCC(O)(c1ccc(OCC)cc1)C(CN1CCOCC1)c1ccccc1 (stereo not drawn) returned GASC-1 inh -5, T cell HTS 168, Arrestin-AP2 inh -20, HDAC3 inhib 26*, Pemphigus Ab inh 100 and LANA-H2B inh -2.
Cc1noc(C)c1CSc1nc2sc(C)c(C)c2c(=O)n1-c1ccccc1 was read as GASC-1 inh -2, T cell HTS 177, Arrestin-AP2 inh -9, HDAC3 inhib -3, Pemphigus Ab inh 99 and LANA-H2B inh -1.
CC1CCCN(S(=O)(=O)c2ccc(NC(=O)[C@@H]3CCCN3C(=O)c3cccs3)cc2)C1 (stereo partly drawn) was read as GASC-1 inh -20, T cell HTS 400, Arrestin-AP2 inh -6, HDAC3 inhib 3, Pemphigus Ab inh 98 and LANA-H2B inh 0.
For COCCc1nc2ccc(C(=O)N3CCCC(CCCO)C3)cc2o1 (stereo not drawn) the results were GASC-1 inh -10, T cell HTS 288, Arrestin-AP2 inh -18, HDAC3 inhib -1, Pemphigus Ab inh 123 and LANA-H2B inh 12*.
`COc1ccc(C(CNC(=O)c2cccc(S(=O)(=O)N3CCOCC3)c2)N2CCCC2)cc1` (stereo not drawn) gave GASC-1 inh -19, T cell HTS 272, Arrestin-AP2 inh 21, HDAC3 inhib 2 and LANA-H2B inh 11*.

Source: PubChem (several laboratories)
